From PubChem BioAssay
This is a sample that favours compounds with a hit; in the whole collection about 3.3% have one here.
PMI act = activators of human phosphomannose isomerase; AID 1214; activation factor at 20 µM; purified human PMI, coupled resazurin fluorescence, 20 min; active compounds read high; 1 = vehicle control, 0 substrate-free wells; actives 0.005% (n = 190,000);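 active = activation factor of 2 or more at 20 µM, relative to plate controls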
ABCB1 inh = human ABCB1 inhibition, ABCG2 as counter-screen; AID 1326; actives 0.067% (n = 190,000); inhibition, % at 6.6 µM; P08183; CCRF-Adr cells, JC-1 efflux, flow cytometry; in the data active = inhibition above about 40%;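 also: 0% = vehicle and 100% = reference inhibitor; higher value means more JC-1 retained so stronger ABCB1 efflux block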
Target sequence (P08183 whole entry, looked up): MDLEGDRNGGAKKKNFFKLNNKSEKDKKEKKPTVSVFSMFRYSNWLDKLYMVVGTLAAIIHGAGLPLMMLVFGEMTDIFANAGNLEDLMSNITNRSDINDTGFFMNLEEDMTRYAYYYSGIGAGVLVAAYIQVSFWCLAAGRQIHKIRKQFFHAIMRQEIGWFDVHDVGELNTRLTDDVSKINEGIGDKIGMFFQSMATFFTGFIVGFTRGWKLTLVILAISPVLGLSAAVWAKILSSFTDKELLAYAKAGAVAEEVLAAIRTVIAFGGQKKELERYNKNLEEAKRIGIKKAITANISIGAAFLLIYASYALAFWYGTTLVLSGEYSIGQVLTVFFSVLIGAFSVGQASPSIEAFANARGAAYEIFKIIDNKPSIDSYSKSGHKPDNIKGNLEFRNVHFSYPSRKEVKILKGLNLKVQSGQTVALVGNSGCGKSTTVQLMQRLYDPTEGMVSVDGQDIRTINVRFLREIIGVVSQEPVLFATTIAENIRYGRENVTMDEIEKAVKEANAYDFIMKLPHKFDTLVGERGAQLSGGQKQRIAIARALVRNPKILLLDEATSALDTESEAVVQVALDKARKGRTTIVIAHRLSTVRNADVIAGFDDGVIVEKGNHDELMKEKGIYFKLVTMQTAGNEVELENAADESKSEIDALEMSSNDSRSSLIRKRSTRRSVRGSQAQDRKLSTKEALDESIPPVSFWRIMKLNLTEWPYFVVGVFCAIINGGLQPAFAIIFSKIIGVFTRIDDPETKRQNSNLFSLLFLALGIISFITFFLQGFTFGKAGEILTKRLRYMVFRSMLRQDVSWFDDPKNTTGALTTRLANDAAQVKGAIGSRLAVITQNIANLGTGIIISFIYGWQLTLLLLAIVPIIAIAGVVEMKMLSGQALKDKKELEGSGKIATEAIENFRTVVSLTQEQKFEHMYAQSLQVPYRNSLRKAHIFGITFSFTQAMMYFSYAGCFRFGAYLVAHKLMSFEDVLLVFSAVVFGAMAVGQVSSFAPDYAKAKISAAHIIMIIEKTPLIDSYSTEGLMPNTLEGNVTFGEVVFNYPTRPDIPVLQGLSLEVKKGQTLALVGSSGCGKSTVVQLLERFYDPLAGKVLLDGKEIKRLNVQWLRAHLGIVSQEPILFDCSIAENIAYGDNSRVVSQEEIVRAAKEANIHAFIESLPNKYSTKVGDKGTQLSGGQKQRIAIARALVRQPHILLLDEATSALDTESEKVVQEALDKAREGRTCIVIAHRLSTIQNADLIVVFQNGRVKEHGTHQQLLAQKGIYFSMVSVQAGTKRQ
ABCG2 inh = inhibitors of human ABCG2 transporter, ABCB1 counter-screen. inhibition, % at 6.6 µM. IgMXP3 cells, JC-1 efflux, flow cytometry. Q9UNQ0. AID 1325. actives 0.1% (n = 190,000);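 active = inhibition above 80%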;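 also: 0% = DMSO and 100% = nicardipine control wells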
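Incubation: cells with compound and JC-1, 10 min at 25 °C, rotating, no wash / Test system: IgMXP3 (ABCG2) plus far-red-tagged CCRF-Adr (ABCB1) cells / Compound dosing: one concentration, 6.6 µM final / Also added: JC-1 fluorescent substrate / Evaluation: efflux inhibition in percent versus controls / Detection: flow cytometry, 530 nm JC-1 signal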
Cl transport mod = modulates chloride dependent transport by human KCC2; Q9H2X9; KCC2 cells, thallium flux FluoZin-2 fluorescence; B-score of Tl+ flux slope (higher = more flux/activation; lower = inhibition) at 10 µM; actives 2.2% (n = 190,000);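 active = thallium flux slope and its plate-corrected score both differing from the plate sample mean at a set confidence after two filtering rounds, in either direction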;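 also: slope of fluorescence scaled to starting intensity during 10 to 20 s after thallium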
PMI act satM6P = increases human PMI activity with near-saturating mannose 6-phosphate; P34949; coupled PMI enzyme assay, resazurin fluorescence, 20 min; active compounds read high; 1 = untreated enzyme, 0 = substrate-free blank; activation factor at 20 µM; actives 0.34% (n = 190,000);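 active = activation factor of 2 or more at 20 µM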
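Test system: human phosphomannose isomerase with PGI, G6PDH, diaphorase coupling enzymes; Amount: PMI at 15 ng/mL final; Reagent: Mannose-6-phosphate 1.0 mM (near-saturating) plus 0.22 mM NADP+; Timing: 20 min, room temperature; Technique: resorufin fluorescence at Ex 544/Em 590 nm; Dosing: 20 µM single dose.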
ROMK primary = modulators of human ROMK potassium channel. P48048. Tet-inducible ROMK, thallium flux fluorescence; actives lie on both sides. B-score at 10 µM. actives 2% (n = 130,000);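 active = signal ratio slope over the read window, or its plate-corrected B-score, at least 3 SD from the plate mean, either direction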;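 also: B-score of the F/F0 ratio slope over 7 to 12 s after thallium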
KCC2 secondary = KCC2 (human) modulation, secondary assay; normalised thallium flux (F/F0 slope) at 10 µM; actives 15% (n = 3,700); HEK293-KCC2, thallium flux, FluoZin2 fluorescence; active compounds read high; shares compounds with Cl transport mod; AID 1713;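 active = thallium flux slope above the same plate's solvent-only control mean plus 3 SD; inconclusive = the two replicate wells disagree; inactive = no significant difference from solvent-only control wells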
KCC2 bumet counter = thallium flux despite bumetanide block in KCC2 cells, secondary assay 3 | normalized thallium flux at 10 µM | shares compounds with Cl transport mod | actives 49% (n = 3,700) | AID 1714 | HEK293-KCC2 + bumetanide/ouabain, thallium flux FluoZin2; active compounds read high;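 active = thallium entry rate above the same plate's blocked-transporter control wells by more than 3 SD; inconclusive = the two repeat wells disagree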;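 also: raw slope of fluorescence over initial fluorescence between 10 and 20 s after thallium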
KCC2 secondary2 = KCC2 (human) modulation, second secondary assay; shares compounds with Cl transport mod; HEK293-KCC2, thallium flux FluoZin2 fluorescence; actives lie on both sides; F/F0 rise rate, 10–20 s post-thallium; normalized thallium flux at 10 µM; actives 23% (n = 3,700); AID 1715;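 active = thallium flux slope more than 3 SD above or below the plate's solvent-only control mean, mostly below; inconclusive = the two repeat wells disagreed; inactive = no significant shift from solvent-only controls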;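 also: raw slope with 0.1% DMSO as baseline and bumetanide as block control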
HEK counter1 = parental HEK flux effect, counter-screen; shares compounds with Cl transport mod; HEK293 parental cells, thallium flux FluoZin2, ouabain; baseline-ratio fluorescence slope, 10–20 s after thallium; thallium flux rate (normalised fluorescence) at 10 µM; actives 46% (n = 3,700); AID 1716;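 active = thallium flux rate significantly above the same plate's solvent-only control wells, beyond their mean plus 3 SD; inconclusive = the two replicate wells gave conflicting results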
KCC2 retest ouab = KCC2 (human) modulation, ouabain retest; shares compounds with Cl transport mod; HEK293-KCC2, thallium flux FluoZin2 fluorescence; bidirectional: low = inhibitor, high = activator; raw Tl+ flux slope (below DMSO = inhibition, above = activation) at 10 µM; actives 48% (n = 3,700); AID 1717;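 active = thallium flux slope beyond 3 SD from same-plate DMSO control mean in most replicates, usually higher, sometimes lower; inconclusive = repeat tests gave conflicting results; inactive = no significant difference from controls in most replicates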;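 also: slope of initial-normalized fluorescence between seconds 10 and 20 after thallium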
HEK293 Tl flux2 = counter-screen for KCC2 modulators: effect in parental HEK293 cells | thallium flux slope at 10 µM | thallium flux FluoZin-2 fluorescence slope | shares compounds with Cl transport mod | actives 33% (n = 3,700);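 active = thallium flux slope above the same plate's solvent-control mean plus 3 SD in both duplicate wells; inconclusive = duplicate wells that disagreed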;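 also: run without ouabain in cells lacking the KCC2 cotransporter; slope of fluorescence scaled to its starting value between 10 and 20 s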
* marks the source's active call; other numbers are inactive results.

Cc1cc(NC(=O)CSc2nc3cc(Cl)ccc3s2)no1 was read as PMI act 0.9, ABCB1 inh 0, ABCG2 inh -1, Cl transport mod 0.85, PMI act satM6P 1 and ROMK primary 0.18.
`Cc1cc(C)c(OCC(O)CN2CCN(c3ccccn3)CC2)c(C)c1` (centres undefined) gave PMI act 1.2, ABCB1 inh 1, ABCG2 inh 4, Cl transport mod -1.5, PMI act satM6P 1.1 and ROMK primary 0.26.
Screening O=C(CCn1c(=O)[nH]c2ccsc2c1=O)N(CCc1ccccc1)Cc1ccccc1 returned PMI act 0.9, ABCB1 inh 1, ABCG2 inh 7, PMI act satM6P 0.9, ROMK primary -2.4, KCC2 secondary 0.0093, KCC2 bumet counter 0.0061, KCC2 secondary2 0.03, HEK counter1 0.0071, KCC2 retest ouab inconclusive and HEK293 Tl flux2 0.011.
For O=c1c2cc(Br)ccc2[nH]c(=S)n1Cc1ccccn1 the results were PMI act 1, ABCB1 inh -1, ABCG2 inh -3, Cl transport mod 35*, PMI act satM6P 1.1, ROMK primary 0.2, KCC2 secondary inconclusive, KCC2 bumet counter 0.071*, KCC2 secondary2 0.044*, HEK counter1 0.046*, KCC2 retest ouab 0.057* and HEK293 Tl flux2 0.021*.
Screening COc1ccc(CNC(=O)c2csnn2)cc1 returned PMI act 1, ABCB1 inh -1, ABCG2 inh 0, PMI act satM6P 1.1 and ROMK primary 0.19.
Screening CCc1cc2cccc(C)c2nc1SCC(=O)NNC(=O)c1ccco1 returned PMI act 0.9, ABCB1 inh -3, ABCG2 inh -1, PMI act satM6P 0.9, KCC2 secondary 0.0096, KCC2 bumet counter 0.01*, KCC2 secondary2 0.032, HEK counter1 0.011*, KCC2 retest ouab 0.021 and HEK293 Tl flux2 0.011.
For O=C(Cn1cnc2c(nnn2-c2ccccc2)c1=O)NCCc1ccccc1 the results were PMI act 1, ABCB1 inh 0, ABCG2 inh -1, Cl transport mod -4.3*, PMI act satM6P 0.9, KCC2 secondary 0.007, KCC2 bumet counter 0.0051, KCC2 secondary2 0.023*, HEK counter1 0.0073, KCC2 retest ouab 0.014* and HEK293 Tl flux2 0.01.
Screening COC(=O)c1ccc(Oc2coc3cc(OCc4ccc([N+](=O)[O-])cc4)ccc3c2=O)cc1 returned PMI act 1.1, ABCB1 inh 0, ABCG2 inh 0, Cl transport mod 0.38 and PMI act satM6P 1.1.
Cc1sc(NC(=S)NC(=O)c2ccco2)c(C#N)c1C was read as PMI act 1, ABCB1 inh -1, ABCG2 inh 4, Cl transport mod 22*, PMI act satM6P 1, ROMK primary 0.92, KCC2 secondary 0.006, KCC2 bumet counter 0.022*, KCC2 secondary2 inconclusive, HEK counter1 0.023*, KCC2 retest ouab 0.03* and HEK293 Tl flux2 0.019*.
Screening CCc1cc2c(SCC(=O)C(C#N)=C3N(C)c4ccccc4N3C)ncnc2s1 returned PMI act 1, ABCB1 inh 0, ABCG2 inh 0, PMI act satM6P 0.9, ROMK primary -1.2, KCC2 secondary 0.0079, KCC2 bumet counter 0.0095*, KCC2 secondary2 0.03, HEK counter1 0.007, KCC2 retest ouab 0.015 and HEK293 Tl flux2 0.0098.
For N#CC(c1ccc(Cl)cc1)c1ccc2c(C(F)(F)F)cc(C(F)(F)F)nc2n1 (centres undefined) the results were PMI act 0.8, ABCB1 inh 0, ABCG2 inh 8, Cl transport mod 22*, PMI act satM6P 0.9, ROMK primary 1.6, KCC2 secondary 0.024*, KCC2 bumet counter 0.14*, KCC2 secondary2 0.031, HEK counter1 0.054*, KCC2 retest ouab 0.067* and HEK293 Tl flux2 0.015*.
Screening O=C(CSc1nnc(-c2ccco2)n1Cc1ccccc1)c1ccc(F)cc1 returned PMI act 1, ABCB1 inh 1, ABCG2 inh 3, Cl transport mod -6.1*, PMI act satM6P 1, KCC2 secondary 0.0059, KCC2 bumet counter inconclusive, KCC2 secondary2 0.021*, HEK counter1 0.0055*, KCC2 retest ouab 0.012* and HEK293 Tl flux2 inconclusive.
For Cc1ccc(S(=O)(=O)N2CCN(CC(=O)Nc3ccc4c(c3)CCC4)CC2)cc1C the results were PMI act 0.9, ABCB1 inh 1, ABCG2 inh 4, Cl transport mod -0.43, PMI act satM6P 0.8 and ROMK primary -0.021.
Screening COc1ccc2nc(C)cc(C(=O)O)c2c1 returned PMI act 1.1, ABCB1 inh 0, ABCG2 inh -1, Cl transport mod -2.1 and PMI act satM6P 1.
`N#Cc1cc2c(nc1SCc1ccc(Cl)nc1)CCCCC2` gave Cl transport mod 1.9.
`Cc1ccc(C(=O)CSc2ncnc3sc4c(c23)CCCC4)cc1` gave PMI act 1, ABCB1 inh 0, ABCG2 inh 7, Cl transport mod 5.3*, PMI act satM6P 1, KCC2 secondary 0.014*, KCC2 bumet counter 0.033*, KCC2 secondary2 0.032, HEK counter1 0.026*, KCC2 retest ouab 0.03* and HEK293 Tl flux2 inconclusive.
Screening O=C(NNc1nc(-c2ccc(F)cc2)cs1)c1ccccc1 returned PMI act 1.6, ABCB1 inh 0, ABCG2 inh 0, Cl transport mod -4.2*, PMI act satM6P 1.6, ROMK primary -0.56, KCC2 secondary 0.01, KCC2 bumet counter 0.0074, KCC2 secondary2 0.028*, HEK counter1 0.0048, KCC2 retest ouab 0.017* and HEK293 Tl flux2 0.011.
